# Compound activity from PubChem BioAssay.
# TAAR1 ag – human TAAR1 agonists, primary screen, Fluo-8 calcium fluorescence, CHO RD-HGA16 cells. Trace amine-associated receptor 1 (Homo sapiens), Q96RJ0. vehicle wells 0%, saturating PEA agonist 100%. activation, % at 3 µM. actives 0.99% (n = 360,000);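 active = activation above the mean activation of all test compounds in the run plus 3 SD, cut at about 38% in these data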
# Target sequence (Q96RJ0 whole entry, looked up): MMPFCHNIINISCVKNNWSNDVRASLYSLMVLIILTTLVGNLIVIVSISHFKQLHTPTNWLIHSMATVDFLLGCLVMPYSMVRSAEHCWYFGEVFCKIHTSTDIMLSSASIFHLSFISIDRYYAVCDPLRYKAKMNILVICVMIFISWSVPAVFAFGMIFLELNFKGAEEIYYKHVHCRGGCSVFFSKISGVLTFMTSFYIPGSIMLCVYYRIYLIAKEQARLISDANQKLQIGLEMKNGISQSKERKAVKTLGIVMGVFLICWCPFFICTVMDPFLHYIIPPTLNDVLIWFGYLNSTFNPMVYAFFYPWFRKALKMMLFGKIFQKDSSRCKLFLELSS
#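 test system = CHO RD-HGA16 cells carrying human TAAR1 plus Gα16 | schedule = 17-24 h seeding, 75 min 37 °C dye, 30 min RT | compound dosing = 3 µM single concentration | control set = DMSO and PEA EC100 | replicates = n 1 | signal = Fluo-8 fluorescence, 5 s baseline then 140 s kinetic read | measure = percent activation vs PEA EC100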
# rCAG RNA binder – binders of r(CAG) RNA repeats, primary screen, biochemical, fluorescence; r(CAG) RNA repeat, TO-PRO-1 dye displacement fluorescence; inhibition, % at 3 µM; actives 1.3% (n = 370,000);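 active = inhibition above the plate cutoff, the mean of all test compounds on that plate plus 3 SD, cut at about 35% in these data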;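 also: 0% = DMSO alone and 100% = 100 µM mitoxantrone as full dye displacement; higher means more dye released from RNA so lower well fluorescence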
# TAAR1 antag – human TAAR1 antagonists, primary screen, Fluo-8 calcium fluorescence, CHO RD-HGA16 cells; Trace amine-associated receptor 1 (Homo sapiens), Q96RJ0; antagonist; inhibition, % at 3 µM; actives 1.5% (n = 360,000);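 active = inhibition above a per-plate cutoff, the mean inhibition of test compounds on that plate plus 3 SD, cut at about 49% in these data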;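 also: 0% = DMSO plus EC80 beta-PEA response and 100% = DMSO alone without agonist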
#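 Test system: CHO RD-HGA16 cells bearing hTAAR1 | Reagent: β-PEA, EC80 | Compound dosing: 3 µM, single point | Schedule: Dye loading 75 min at 37 °C, then 30 min room temperature | Signal: Calcium fluorescence with Fluo-8 | Evaluation: Percent inhibition of PEA-evoked calcium signal, max/basal emission ratio | Control set: DMSO-only wells and EC80 β-PEA-stimulated wells | Repeats: Singlicate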
# core dimer inh – inhibitors of HCV core protein dimerization, primary screen, biochemical, TR-FRET, high-throughput; inhibition, % at 5 µM; TR-FRET GST/Flag-core106 dimerization, 1536-well; AID 1899, 2009; actives 0.33% (n = 300,000);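 active = inhibition above the mean of all tested compounds plus 3 SD, set per screening campaign, cut at about 45% in these data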
#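 Assay system: tagged HCV core106 pair (GST and Flag); medium: KF-containing HEPES buffer, pH 7.45, DTT, CHAPS, BSA; also added: Eu donor and XL665 acceptor anti-tag antibodies; dosing: 5 µM single dose; timing: compound-protein-antibody incubation 4 h at 22.5 °C; signal: TR-FRET 671 and 617 nm emission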
# NS3 helicase inh – inhibitors of HCV NS3 helicase, primary screen, biochemical, Cy5 molecular beacon fluorescence; Hepatitis C virus NS3 helicase; NS3 helicase DNA unwinding; inhibition, % at 10.9 µM; actives 0.56% (n = 290,000);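 active = inhibition above the mean of all tested compounds plus 3 SD, set per campaign, cut at about 35% in these data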;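 also: 0% = DMSO wells and 100% = thioflavine S control wells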
#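 assay system = NS3 helicase fragment of HCV | buffer or medium = MOPS pH 6.5, MgCl2, DTT, Tween20, BSA | timing = 60 min unwinding reaction at 25 °C after ATP addition | signal = Cy5 beacon fluorescence read at start and 1 h | read-out basis = % inhibition of unwinding | control set = low DMSO, high thioflavine S at 110 µM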
# TAAR1 ag confirm – human TAAR1 agonists, retest of hits, confirmation, Fluo-8 calcium fluorescence, CHO RD-HGA16 cells; scaled: DMSO 0%, maximal phenethylamine 100%; activation, % at 3 µM; shares compounds with TAAR1 ag; actives 82% (n = 2,400); AID 651783, 2012;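 active = activation above a cutoff set at the run's mean compound activation plus 3 SD, cut at about 39% in these data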
# Ga16 nonsel ag – nonselective calcium mobilization agonists, CHO-Ga16 cells, counter-screen for hTAAR1 agonist project, cell-based, fluorescence, CHO-Ga16 parental line | shares compounds with TAAR1 ag | Fluo-8 calcium fluorescence; normalized to maximal ATP response, DMSO zero | activation, % at 3 µM | actives 50% (n = 2,400) | AID 651787, 2012;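 active = activation above the run cutoff, the mean activation over all tested wells plus 3 SD, cut at about 12% in these data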;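 also: 0% = DMSO wells and 100% = maximal ATP response on the peak over basal ratio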
# TAAR1 desensitize – TAAR1 desensitization by agonist hits, confirmation, counter-screen for TAAR1 agonist project, cell-based, fluorescence, tachyphylaxis; inhibition, % at 3 µM; CHO RD-HGA16 hTAAR1, Fluo-8 calcium, beta-PEA response inhibition; actives 46% (n = 2,400); shares compounds with TAAR1 ag; AID 651951, 2012;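 active = inhibition above the run cutoff, the mean inhibition of all test compounds plus 3 SD, cut at about 49% in these data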;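 also: beta-PEA stimulus applied at its EC80; loss of beta-PEA calcium signal after compound pretreatment read as receptor desensitization; 0% = DMSO with beta-PEA at EC80 and 100% = DMSO alone without agonist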
# Ga16 antag count – inhibition of ATP-evoked calcium response in CHO-Ga16 cells, counter-screen for TAAR1 agonist project, cell-based, fluorescence; shares compounds with TAAR1 ag; CHO-Ga16 ATP-induced calcium, Fluo-8 fluorescence; inhibition, % at 3 µM; actives 39% (n = 2,400);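 active = inhibition above the plate's mean compound inhibition plus 3 SD, computed per plate, cut at about 22% in these data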;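 also: 0% = EC80 ATP with DMSO and 100% = DMSO wells without ATP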
# Active calls of the source: *; x = not tested or not shown. Compounds with a hit are over-represented: about 3.7% of the library has one in this group of screens.
SMILES,TAAR1 ag,rCAG RNA binder,TAAR1 antag,core dimer inh,NS3 helicase inh,TAAR1 ag confirm,Ga16 nonsel ag,TAAR1 desensitize,Ga16 antag count
Clc1ccc(Cn2ncc3c(NCc4ccccc4)ncnc32)cc1,53.3*,-6.5,5.9,-2.4,-9.5,51.0*,37.6*,48.5,30.0*
O=C(CC1CCCC1)N[C@@H](Cc1cccnc1)C(=O)N1CCC[C@H]1C(=O)NCCc1ccccc1Cl,69.5*,-0.6,78.0*,x,x,87.4*,13.5*,89.7*,5.0
O=C(CSc1nnc(-c2ccccc2)n1-c1ccc(Cl)cc1)c1ccc(F)cc1,x,1.3,x,x,x,x,x,x,x
O=C(OC12CCCN(C1)/C(=C/c1ccccc1)C2)c1ccc(Cl)cc1 (configuration not stated),x,3.2,x,x,x,x,x,x,x
COC(=O)[C@]12C[C@H](CC(=O)NCc3ccc(OC)c(OC)c3)C(=O)N(Cc3cccc4ccccc34)C1=C[C@H](C(C)C)O[C@@H]2C1CC1,x,9.3,x,x,x,x,x,x,x
Nc1nc(N)c2cc(Sc3ccc4ccccc4c3)ccc2n1,63.4*,21.5,14.5,13.8,-63.5,82.0*,44.5*,57.3*,46.0*
CCCN1CCCCC(NC(=O)c2ccccc2C)C1=O (configuration not stated),0.6,1.2,-8.5,x,x,x,x,x,x
COC(=O)C1CN(Cc2ccc(F)cc2)CCS(=O)(=O)N1Cc1ccc(C(F)(F)F)cc1 (configuration not stated),x,-1.3,x,x,x,x,x,x,x
Cc1ccc(/C=c2/sc3n(c2=O)CCCN=3)o1,2.2,2.5,-8.2,-7.9,7.0,x,x,x,x
C=CCc1c(C)[nH]c(=O)[nH]c1=O,71.8*,1.9,-20.7,-1.9,10.4,5.5,4.1,-1.2,7.3
Cn1c(=O)c(C(=O)COc2ccc(C#N)cc2)c(N)n(Cc2ccccc2)c1=O,118.8*,5.4,49.7*,4.2,-0.7,99.6*,52.5*,49.1*,27.4*
Cc1ccc(CN2CCC(c3cc(-c4ccc(Cl)cc4)n[nH]3)CC2)cc1,67.4*,-9.4,33.0,-9.8,-47.3,84.8*,20.9*,74.7*,31.2*
COc1ccc(C2C(C(=O)N3CCCCC3C)CC(=O)N2c2ccc(OC)cc2)cc1 (configuration not stated),x,1.9,x,x,x,x,x,x,x
COC(=O)C1=C(C)N(C)C(=NCc2ccc3c(c2)OCO3)NC1c1ccccc1 (configuration not stated),1.2,9.1,-7.3,x,x,x,x,x,x
CC1(C)CCCN(C(=O)c2coc(=O)c(Br)c2)C1,78.6*,12.1,75.9*,x,4.0,100.0*,3.4,94.8*,5.7
COc1ccc(CCNC(=O)C2CC=CCC2C(=O)O)cc1 (configuration not stated),49.9*,0.6,-29.1,1.4,6.2,59.7*,4.5,13.6,7.5
Nc1[nH]c(C(=O)c2ccccc2)c(-c2ccc(Cl)cc2)c1C(=O)c1c[nH]c2ccc(Br)cc12,1.0,25.3,-20.1,x,x,x,x,x,x
C[C@H]1COc2c3ccc(I)cc3nn21,x,1.0,x,x,x,x,x,x,x
COc1cc(OC)cc(C(=O)NC(=S)NNC(=O)Cc2cccs2)c1,80.3*,10.6,15.7,4.2,6.5,56.2*,36.8*,27.7,16.1
CC(=O)c1ccc(NC(=O)C2C3C=CC(C3=C(c3ccccc3)c3ccccc3)C2C(=O)O)cc1 (configuration not stated),74.6*,6.9,-8.9,8.9,9.2,101.6*,71.3*,16.6,3.5
O=[N+]([O-])c1cc(/C=N/n2c(-c3ccncc3)n[nH]c2=S)ccc1Cl,51.9*,12.0,-11.6,24.7,-0.4,98.0*,19.5*,28.9,-7.5
CN(Cc1ccccc1)C(=O)OCc1cn(Cc2cccc(Cl)c2)nn1,x,2.6,x,x,x,x,x,x,x
O=S1(=O)c2ccc(Br)cc2OC[C@H](Cc2ccccc2)N1Cc1cn(CCC2OCCCO2)nn1,x,-1.2,x,x,x,x,x,x,x
O=C(O)c1ccccc1C(=O)c1ccc(N2CCCC2)c([N+](=O)[O-])c1,13.6,6.2,2.8,2.8,2.3,x,x,x,x
CC(=NCCc1ccccc1)C1=C(O)C(c2ccccc2)OC1=O (configuration not stated),73.0*,-3.4,14.3,0.1,-2.1,77.0*,1.9,37.4,11.1
SMILES,TAAR1 ag,rCAG RNA binder,TAAR1 antag,core dimer inh,NS3 helicase inh,TAAR1 ag confirm,Ga16 nonsel ag,TAAR1 desensitize,Ga16 antag count
CCOc1ccc(NC(=O)CN2C(=O)NC(C)(c3ccc(OC(F)F)cc3)C2=O)cc1 (configuration not stated),98.9*,-2.8,63.0*,-0.6,-14.3,125.0*,82.3*,97.1*,58.5*
Cc1ccc(S(=O)(=O)NNC(=S)NCCc2ccccc2)cc1,34.9,4.8,-22.2,4.5,-5.9,x,x,x,x
CCOc1ccc(NC(=O)c2cc(-c3ccc(Cl)cc3)nc3ccccc23)cc1,x,4.5,x,x,x,x,x,x,x
COC(=O)[C@]12C[C@H](CC(=O)NCC34CC5CC(CC(C5)C3)C4)C(=O)N(CCc3ccc(OC)c(OC)c3)C1=C[C@H](C1CCCC1)O[C@@H]2C,x,4.8,x,x,x,x,x,x,x
O=C1C(=O)N(Cc2cccnc2)C(c2cccc(O)c2)/C1=C(\O)c1ccc2c(c1)OCCO2 (configuration not stated),0.0,3.8,-19.9,-3.3,2.8,x,x,x,x
CC(C)(C)C(=O)NC(=S)NNC(=O)c1ccc(Cl)cc1Cl,201.9*,6.4,104.2*,-3.8,7.6,144.3*,114.7*,106.7*,92.3*
COc1ccccc1N(Cc1ccccc1)S(=O)(=O)c1cccc(C(=O)O)c1,1.3,29.1,0.2,3.6,11.1,x,x,x,x
CCCCN(C)CCC(=O)Nc1ccc2c(c1)CCC2,44.2*,-5.7,9.2,-4.3,-11.1,69.1*,1.3,15.6,-0.7
O=C(Nc1c(-c2ccc(C(F)(F)F)cc2)nc2ncccn12)c1ccc(F)cc1,x,4.0,x,x,x,x,x,x,x
COc1ccc(NC(=O)CN(C)CC(=O)Nc2ccc3c(c2)CCC3)cc1,14.0,-6.5,11.3,1.2,-8.6,x,x,x,x
